B1: tRNA (parent)
chain: GUUCCGUUGGCGUAAUGGUAACGCGUCUCCCUCCUAAGGAGAAGACUGCGGGUUCGAGUCCCGUACGGAACG

Variants of: B1
Experiment: yeast fitness, log relative to wild type (ln ratio); higher = fitter; tRNA-Arg(CCU), competitive growth, 37 C, 1 M NaCl
How it was run: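 Genotype fitness is expressed as the natural log of its generations over those of the wild type. Each pool of the tRNA-Arg(CCU) variant library, carried on a HIS3 centromeric plasmid in BY4742 lacking the chromosomal gene, came from one of two independent transformations and grew 4 generations in SC-HIS at 30 °C before ~6.5 generations (~26.5 h) in SC-HIS 1M NaCl at 37 °C. Generation numbers used OD-scaled log2 output/input frequencies from 125 bp paired-end Illumina sequencing, combined across replicates by inverse-variance weighting.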
For U2C G6U A43C C46U C66A, the “yeast fitness (ln)” value was -0.0972. In the case of U2C G6A C27U A69G C71U, the “yeast fitness (ln)” value is reported as -0.0988. In the case of U2C G6A C27U A43C C66U A70U C71U, the “yeast fitness (ln)” value is reported as -0.309. With U2C G6A C27U A43C A70U C71U the “yeast fitness (ln)” value was -0.243. In the case of U2C G6A A43C C66U C71U, the “yeast fitness (ln)” value is reported as -0.115. For U2C G6U A43C A69G A70U, the “yeast fitness (ln)” value was -0.152. In the case of U2C G6U A43C A69G A70G, the “yeast fitness (ln)” value is reported as -0.143. In the case of U2C G6A C27U C46U A69G A70U C71U, the “yeast fitness (ln)” value is reported as -0.295. For U2C G6U C27U A43C C46U A70G C71U, the “yeast fitness (ln)” value was -0.132. For U2C G6U C27U A43C C66U A70U, the “yeast fitness (ln)” value was -0.156. For U2C G6U C27U A43C C66U A70G, the “yeast fitness (ln)” value was -0.366. For U2C G6A C27U C46U C66U A70U, the “yeast fitness (ln)” value was -0.112. In the case of U2C G6A C27U C46U C66U A70G, the “yeast fitness (ln)” value is reported as -0.0278. With U2C G6A C27U C66U the “yeast fitness (ln)” value was -0.217. In the case of U2C G6A C66U A70G C71U, the “yeast fitness (ln)” value is reported as -0.0109. With U2C G6U the “yeast fitness (ln)” value was -0.00207. With U2C G6U C27U A43C C46U C66U A70G the “yeast fitness (ln)” value was -0.304. With U2C G6U C27U A43C C46U C66U A70U the “yeast fitness (ln)” value was -0.173. With U2C G6A C27U C46U C66A C71U the “yeast fitness (ln)” value was -0.101. With U2C G6U C27U A43C C46U A69G A70G C71U the “yeast fitness (ln)” value was -0.188. With U2C G6A A69G A70U C71U the “yeast fitness (ln)” value was -0.174. With U2C G6A C27U A43C A69G C71U the “yeast fitness (ln)” value was -0.29. With U2C G6U C27U A43C C46U C66A A70G C71U the “yeast fitness (ln)” value was -0.0138. For U2C G6A C27U C46U C66U A70G C71U, the “yeast fitness (ln)” value was -0.0332. In the case of U2C G6A A43C C46U C66U C71U, the “yeast fitness (ln)” value is reported as -0.0554. With U2C G6U A43C C66A A69G A70U C71U the “yeast fitness (ln)” value was -0.321. With U2C G6U A70U C71U the “yeast fitness (ln)” value was -0.102. For U2C G6A C46U C66U A70U C71U, the “yeast fitness (ln)” value was -0.183. For U2C G6U A43C C46U C66U A69G A70G C71U, the “yeast fitness (ln)” value was -0.169. With U2C G6A C46U C66U C71U the “yeast fitness (ln)” value was -0.164. With U2C G6A A43C C46U C66U A70G the “yeast fitness (ln)” value was -0.0107. With U2C G6A A43C C46U C66U A70U the “yeast fitness (ln)” value was -0.209. In the case of U2C G6U A43C C66U A69G A70G C71U, the “yeast fitness (ln)” value is reported as -0.352. With U2C G6A C27U C46U A69G C71U the “yeast fitness (ln)” value was -0.172. With U2C G6A C46U C66U A69G A70U the “yeast fitness (ln)” value was -0.138. In the case of U2C G6A C46U C66U A69G A70G, the “yeast fitness (ln)” value is reported as -0.0132. With U2C G6U A43C C46U the “yeast fitness (ln)” value was -0.0413. For U2C G6A C46U C71U, the “yeast fitness (ln)” value was -0.0887. For U2C G6A C46U A69G C71U, the “yeast fitness (ln)” value was -0.107. In the case of U2C G6A C27U A43C A69G A70G, the “yeast fitness (ln)” value is reported as -0.211. In the case of U2C G6A C27U A43C A69G A70U, the “yeast fitness (ln)” value is reported as -0.215. For U2C G6U A43C C66A A70U C71U, the “yeast fitness (ln)” value was -0.272. In the case of U2C G6A C27U, the “yeast fitness (ln)” value is reported as -0.0332. For U2C G6A C66U A70U C71U, the “yeast fitness (ln)” value was -0.172. With U2C G6U C27U A43C A70U C71U the “yeast fitness (ln)” value was -0.253. With U2C G6A C27U A43C C66U A69G C71U the “yeast fitness (ln)” value was -0.35. With U2C G6A C27U C46U A70U C71U the “yeast fitness (ln)” value was -0.123. For U2C G6A A43C C66U A69G A70G C71U, the “yeast fitness (ln)” value was -0.072. In the case of U2C G6A A70U C71U, the “yeast fitness (ln)” value is reported as -0.0821. With U2C G6A C27U A43C C46U C66U the “yeast fitness (ln)” value was -0.0567. With U2C G6A C27U A43C C46U A69G A70G C71U the “yeast fitness (ln)” value was -0.13. In the case of U2C G6U C27U A43C C46U A69G A70U C71U, the “yeast fitness (ln)” value is reported as -0.309. For U2C G6A C27U A69G A70G C71U, the “yeast fitness (ln)” value was -0.216. For U2C G6A C46U, the “yeast fitness (ln)” value was -0.0163. In the case of U2C G6U C27U A43C C46U C66U A69G A70G C71U, the “yeast fitness (ln)” value is reported as -0.275. In the case of U2C G6A C27U A43C C46U C66U A70U C71U, the “yeast fitness (ln)” value is reported as -0.225. With U2C G6A C27U A43C C46U C66U A70G C71U the “yeast fitness (ln)” value was -0.0215. For U2C G6A C27U C46U C66U A69G C71U, the “yeast fitness (ln)” value was -0.271. In the case of U2C G6U A43C C46U A70G C71U, the “yeast fitness (ln)” value is reported as -0.278. In the case of U2C G6U C27U A69G A70G C71U, the “yeast fitness (ln)” value is reported as -0.157. In the case of U2C G6U A43C A69G A70U C71U, the “yeast fitness (ln)” value is reported as -0.4. With U2C G6U C27U A43C C66U A69G A70G C71U the “yeast fitness (ln)” value was -0.347. In the case of U2C G6A C27U A43C C66U A69G A70G C71U, the “yeast fitness (ln)” value is reported as -0.293. In the case of U2C G6A C27U C66U A69G A70G, the “yeast fitness (ln)” value is reported as -0.0504. With U2C G6A C27U C66U A69G A70U the “yeast fitness (ln)” value was -0.138. In the case of U2C G6U C27U A43C C46U A69G A70U, the “yeast fitness (ln)” value is reported as -0.126. For U2C G6U C27U A43C C46U A69G A70G, the “yeast fitness (ln)” value was -0.227. In the case of U2C G6A C27U A43C C66A C71U, the “yeast fitness (ln)” value is reported as -0.333. For U2C G6A C27U A43C C66A A70U, the “yeast fitness (ln)” value was -0.0983. For U2C G6U A43C C46U A70U C71U, the “yeast fitness (ln)” value was -0.125. For U2C G6U C27U A43C C66U A70G C71U, the “yeast fitness (ln)” value was -0.313. In the case of U2C G6U C27U A70G, the “yeast fitness (ln)” value is reported as -0.185. In the case of U2C G6U C27U A70U, the “yeast fitness (ln)” value is reported as -0.153. In the case of U2C G6U C27U A43C C66A A69G A70G C71U, the “yeast fitness (ln)” value is reported as -0.431. In the case of U2C G6U A43C C46U C66U A69G A70U C71U, the “yeast fitness (ln)” value is reported as -0.471. In the case of U2C G6A C27U A70G C71U, the “yeast fitness (ln)” value is reported as -0.282. For U2C G6U C27U A43C A70G C71U, the “yeast fitness (ln)” value was -0.324. With U2C G6U A43C A70U C71U the “yeast fitness (ln)” value was -0.198. With U2C G6U C27U A43C C46U C66A A70U the “yeast fitness (ln)” value was -0.0786. With U2C G6U C27U A43C C46U C66A A70G the “yeast fitness (ln)” value was -0.0237. With U2C G6A C46U A70U C71U the “yeast fitness (ln)” value was -0.0461. In the case of U2C G6U A43C C46U C66U A70U C71U, the “yeast fitness (ln)” value is reported as -0.254. For U2C G6A C27U C46U C66A A69G A70G C71U, the “yeast fitness (ln)” value was -0.188. With U2C G6A C46U A69G A70U C71U the “yeast fitness (ln)” value was -0.183.

Source: the RNAGym collection of RNA variant scans (doi:10.1038/s41586-018-0170-7)
